Experimental data as given in ChEMBL document CHEMBL4196145, “Antitumor Activity of Diterpenoids from Jatropha gossypiifolia: Cell Cycle Arrest and Apoptosis-Inducing Activity in RKO Colon Cancer Cells” (J Nat Prod, 2018).
Active and inactive are the calls of the source. The rule behind the calls is not given here.

Legend:
RKO [1] = experiment: Growth inhibition of human RKO cells after 48 hrs by CCK-8 assay; assay type: functional, cell-based
Outline: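 CCK-8 (WST-8) was then added for 1 h at 37 °C and optical density read at 450 nm. Survival was expressed relative to untreated control wells and IC50 calculated. Three independent experiments.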

LoVo = experiment: Growth inhibition of human LoVo cells after 48 hrs by CCK-8 assay; assay type: functional, cell-based
RKO [2] = experiment: Induction of apoptosis in human RKO cells assessed as necrotic cells at 5.2 uM after 24 hrs by annexin V-FITC/propidium iodide staining based flow cytometry (reference value: 0.035%); assay type: functional
Outline: (§1)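 Annexin V-FITC/PI kit assay. RKO cells were treated for 24 h at 37 °C with compound, DMSO or 5-FU, collected and washed twice with PBS. They were resuspended in binding buffer and stained with annexin V-FITC and PI for 20 min at 37 °C in the dark. Flow cytometry was run immediately, with viable, early/late apoptotic and necrotic fractions read.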

RKO [3] = experiment: Cell cycle arrest in human RKO cells assessed as accumulation at G2/M phase at 2.6 uM after 24 hrs by propidium iodide staining based flow cytometry (reference value: 10.97%); assay type: functional
RKO [4] = experiment: Induction of apoptosis in human RKO cells assessed as viable cells at 5.2 uM after 24 hrs by annexin V-FITC/propidium iodide staining based flow cytometry (reference value: 94.1%); assay type: functional; settings: read-out: Activity; outline: as §1
RKO [5] = experiment: Induction of apoptosis in human RKO cells assessed as necrotic cells at 2.6 uM after 24 hrs by annexin V-FITC/propidium iodide staining based flow cytometry (reference value: 0.035%); assay type: functional; outline: as §1
RKO [6] = experiment: Cell cycle arrest in human RKO cells assessed as accumulation at S phase at 2.6 uM after 24 hrs by propidium iodide staining based flow cytometry (reference value: 37.89%); assay type: functional
RKO [7] = experiment: Induction of apoptosis in human RKO cells assessed as late apoptotic cells at 2.6 uM after 24 hrs by annexin V-FITC/propidium iodide staining based flow cytometry (reference value: 3.91%); assay type: functional; outline: as §1
RKO [8] = experiment: Induction of apoptosis in human RKO cells at 5.2 uM after 24 hrs by DAPI staining based fluorescence microscopy; assay type: functional, cell-based
RKO [9] = experiment: Induction of apoptosis in human RKO cells assessed as late apoptotic cells at 5.2 uM after 24 hrs by annexin V-FITC/propidium iodide staining based flow cytometry (reference value: 3.91%); assay type: functional; outline: as §1
RKO [10] = experiment: Cell cycle arrest in human RKO cells assessed as accumulation at G1 phase at 2.6 uM after 24 hrs by propidium iodide staining based flow cytometry (reference value: 51.13%); assay type: functional
RKO [11] = experiment: Cell cycle arrest in human RKO cells assessed as accumulation at G2/M phase at 5.2 uM after 24 hrs by propidium iodide staining based flow cytometry (reference value: 10.97%); assay type: functional
RKO [12] = experiment: Induction of apoptosis in human RKO cells assessed as early apoptotic cells at 5.2 uM after 24 hrs by annexin V-FITC/propidium iodide staining based flow cytometry (reference value: 1.98%); assay type: functional; outline: as §1
RKO [13] = experiment: Induction of apoptosis in human RKO cells assessed as viable cells at 2.6 uM after 24 hrs by annexin V-FITC/propidium iodide staining based flow cytometry (reference value: 94.1%); assay type: functional; settings: read-out: Activity; outline: as §1
RKO [14] = experiment: Induction of apoptosis in human RKO cells assessed as nuclear fragmentation at 2.6 to 5.2 uM after 24 hrs by DAPI staining based fluorescence microscopy; assay type: functional, cell-based
RKO [15] = experiment: Cell cycle arrest in human RKO cells assessed as accumulation at G1 phase at 5.2 uM after 24 hrs by propidium iodide staining based flow cytometry (reference value: 51.13%); assay type: functional
RKO [16] = experiment: Induction of apoptosis in human RKO cells after 24 hrs by annexin V-FITC/propidium iodide staining based flow cytometry; assay type: functional, cell-based; outline: as §1
RKO [17] = experiment: Induction of apoptosis in human RKO cells assessed as early apoptotic cells at 2.6 uM after 24 hrs by annexin V-FITC/propidium iodide staining based flow cytometry (reference value: 1.98%); assay type: functional; outline: as §1
RKO [18] = experiment: Induction of apoptosis in human RKO cells assessed as nuclear condensation at 2.6 to 5.2 uM after 24 hrs by DAPI staining based fluorescence microscopy; assay type: functional, cell-based
RKO [19] = experiment: Antimigratory activity against human RKO cells at 2.6 to 5.2 uM after 48 hrs by wound healing based inverted microscopy; assay type: functional, cell-based
Outline: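 Scratch-wound assay. RKO monolayers above 90% confluence were scratched with a sterile pipette tip and debris rinsed off with PBS. Cells were then kept in MEM with 2% FBS at 37 °C with compound, DMSO vehicle or 5-FU. Wounds were photographed by inverted microscopy at 0 and 48 h, and scratch area was compared with the original wound.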

RKO [20] = experiment: Cell cycle arrest in human RKO cells assessed as accumulation at S phase at 5.2 uM after 24 hrs by propidium iodide staining based flow cytometry (reference value: 37.89%); assay type: functional
RKO [21] = experiment: Induction of apoptosis in human RKO cells assessed as necrotic cells at 20.4 uM after 24 hrs by annexin V-FITC/propidium iodide staining based flow cytometry (reference value: 0.035%); assay type: functional
RKO [22] = experiment: Cell cycle arrest in human RKO cells assessed as accumulation at S phase at 20.4 uM after 24 hrs by propidium iodide staining based flow cytometry (reference value: 37.89%); assay type: functional
RKO [23] = experiment: Induction of apoptosis in human RKO cells assessed as early apoptotic cells at 20.4 uM after 24 hrs by annexin V-FITC/propidium iodide staining based flow cytometry (reference value: 1.98%); assay type: functional
RKO [24] = experiment: Cell cycle arrest in human RKO cells assessed as accumulation at G2/M phase at 20.4 uM after 24 hrs by propidium iodide staining based flow cytometry (reference value: 10.97%); assay type: functional
RKO [25] = experiment: Cell cycle arrest in human RKO cells assessed as accumulation at S phase at 10.2 uM after 24 hrs by propidium iodide staining based flow cytometry (reference value: 37.89%); assay type: functional
RKO [26] = experiment: Cell cycle arrest in human RKO cells assessed as accumulation at G1 phase at 10.2 uM after 24 hrs by propidium iodide staining based flow cytometry (reference value: 51.13%); assay type: functional
RKO [27] = experiment: Induction of apoptosis in human RKO cells assessed as viable cells at 10.2 uM after 24 hrs by annexin V-FITC/propidium iodide staining based flow cytometry (reference value: 94.1%); assay type: functional; settings: read-out: Activity
RKO [28] = experiment: Induction of apoptosis in human RKO cells assessed as necrotic cells at 10.2 uM after 24 hrs by annexin V-FITC/propidium iodide staining based flow cytometry (reference value: 0.035%); assay type: functional
RKO [29] = experiment: Induction of apoptosis in human RKO cells assessed as early apoptotic cells at 10.2 uM after 24 hrs by annexin V-FITC/propidium iodide staining based flow cytometry (reference value: 1.98%); assay type: functional
RKO [30] = experiment: Induction of apoptosis in human RKO cells assessed as late apoptotic cells at 10.2 uM after 24 hrs by annexin V-FITC/propidium iodide staining based flow cytometry (reference value: 3.91%); assay type: functional
RKO [31] = experiment: Induction of apoptosis in human RKO cells assessed as viable cells at 20.4 uM after 24 hrs by annexin V-FITC/propidium iodide staining based flow cytometry (reference value: 94.1%); assay type: functional; settings: read-out: Activity
RKO [32] = experiment: Cell cycle arrest in human RKO cells assessed as accumulation at G1 phase at 20.4 uM after 24 hrs by propidium iodide staining based flow cytometry (reference value: 51.13%); assay type: functional
RKO [33] = experiment: Cell cycle arrest in human RKO cells assessed as accumulation at G2/M phase at 10.2 uM after 24 hrs by propidium iodide staining based flow cytometry (reference value: 10.97%); assay type: functional
RKO [34] = experiment: Induction of apoptosis in human RKO cells assessed as late apoptotic cells at 20.4 uM after 24 hrs by annexin V-FITC/propidium iodide staining based flow cytometry (reference value: 3.91%); assay type: functional

C=C(C)[C@@H]1/C=C/[C@@H](C)C(=O)[C@H]2C[C@@H](C)[C@@H](OC(C)=O)/C2=C/[C@@H](C)C(=O)C1
growth inhibition (GI) (RKO [1]): inactive | growth inhibition (GI) (LoVo): inactive

C/C1=C/C2=C(C[C@@H](C)C2)C(=O)[C@@]2(C)C(=O)CC(C)(C)[C@@H]2CC1=O
growth inhibition (GI) (RKO [1]): inactive | growth inhibition (GI) (LoVo): inactive

CC(=O)O[C@H]1/C2=C/[C@@H](C)C(=O)C[C@H]3[C@@H](/C=C(\C)C(=O)[C@@]2(O)C[C@H]1C)C3(C)C
growth inhibition (GI) (RKO [1]): inactive | growth inhibition (GI) (LoVo): inactive

C=C1CC[C@H]2[C@@H](c3c(C)c(O)c4c(c31)C(=O)[C@@H](C)C4)C2(C)C
growth inhibition (GI) (RKO [1]): inactive | growth inhibition (GI) (LoVo): inactive

C=C(C)[C@@H]1/C=C/[C@@H](C)C(=O)[C@H]2C[C@@H](C)[C@@H](OC(C)=O)/C2=C/[C@](C)(O)C(=O)C1
growth inhibition (GI) (RKO [1]): inactive | growth inhibition (GI) (LoVo): inactive

C=C1CC[C@H]2[C@@H](c3c(C)c(O)c4c(c31)C(=O)[C@H](C)C4)C2(C)C
growth inhibition (GI) (RKO [1]): inactive | growth inhibition (GI) (LoVo): inactive

CC(=O)O[C@H]1/C2=C/[C@@H](C)C(=O)C[C@H]3[C@@H](C[C@@H](C)C(=O)[C@H]2C[C@H]1C)C3(C)C
growth inhibition (GI) (RKO [1]): inactive | growth inhibition (GI) (LoVo): inactive

CC1=C2CC(C)(C)/C=C/C(=O)/C(C)=C\C3=C[C@H](C)C[C@]3(O2)C1=O [JATROPHONE]
IC50 (RKO [1]): 8 µM | IC50 (LoVo): 18.6 µM

CC(=O)O[C@H]1/C2=C/[C@@H](C)C(=O)C[C@H]3[C@@H](/C=C(\C)C(=O)[C@H]2C[C@H]1C)C3(C)C
growth inhibition (GI) (RKO [1]): inactive | growth inhibition (GI) (LoVo): inactive

C/C1=C/[C@]23O[C@H]2[C@H](C)CC3C(=O)[C@]2(C)C(=O)CC(C)(C)[C@H]2CC1=O (stereo not given in full)
growth inhibition (GI) (RKO [1]): inactive | growth inhibition (GI) (LoVo): inactive

C=C1CC[C@@H](C(=C)C)[C@@H]2C=C(C)C(=O)C3=C(C(=O)[C@@H](C)[C@H]3O)[C@@H]12
Activity (RKO [2]): 0.811% | Activity (RKO [3]): 18.3% | viability at 5.2 µM (RKO [4]): 9.5% | Activity (RKO [5]): 0.404% | Activity (RKO [6]): 37.68% | Activity (RKO [7]): 27.6% | Activity (RKO [8]): Active | Activity (RKO [9]): 68.2% | Activity (RKO [10]): 44.03% | Activity (RKO [11]): 25.76% | Activity (RKO [12]): 21.5% | viability at 2.6 µM (RKO [13]): 59.9% | Activity (RKO [14]): Active | Activity (RKO [15]): 36.06% | Activity (RKO [16]): Dose-dependent effect | Activity (RKO [17]): 12.1% | IC50 (RKO [1]): 2.6 µM | Activity (RKO [18]): Active | Activity (RKO [19]): Active | Activity (RKO [20]): 38.18% | IC50 (LoVo): 14.5 µM

O=c1[nH]cc(F)c(=O)[nH]1 [FLUOROURACIL]
Activity (RKO [21]): 0.065% | Activity (RKO [22]): 12.12% | Activity (RKO [23]): 11.6% | Activity (RKO [24]): 21.48% | Activity (RKO [25]): 15.97% | Activity (RKO [26]): 62.56% | viability at 10.2 µM (RKO [27]): 69.2% | Activity (RKO [28]): 0.289% | Activity (RKO [29]): 9.75% | Activity (RKO [30]): 20.8% | IC50 (RKO [1]): 10.2 µM | viability at 20.4 µM (RKO [31]): 51.7% | Activity (RKO [32]): 66.4% | IC50 (LoVo): 11.5 µM | Activity (RKO [33]): 21.47% | Activity (RKO [34]): 36.7%

C/C1=C/C2=C(C[C@H](C)C2)C(=O)[C@@]2(C)C(=O)CC(C)(C)[C@@H]2CC1=O
growth inhibition (GI) (RKO [1]): inactive | growth inhibition (GI) (LoVo): inactive

C=C(C)[C@@H]1/C=C/[C@@H](C)C(=O)[C@H]2C[C@@H](C)[C@@H](OC(C)=O)[C@H]2/C=C(/C)C(=O)C1
growth inhibition (GI) (RKO [1]): inactive | growth inhibition (GI) (LoVo): inactive

CC(=O)O[C@H]1C2=C[C@@H](C)C(=O)[C@H]3[C@H]4[C@@H](C[C@@H](C)[C@]3(O)[C@H]2C[C@H]1C)C4(C)C
growth inhibition (GI) (RKO [1]): inactive | growth inhibition (GI) (LoVo): inactive

C=C(C)[C@@H]1/C=C/[C@@H](C)C(=O)[C@H]2C[C@@H](C)[C@@H](O)/C2=C/[C@@H](C)C(=O)C1
growth inhibition (GI) (RKO [1]): inactive | growth inhibition (GI) (LoVo): inactive
